Marks after values point to notes of the source that are not given here.
Key:
[1] = test system: 48 h-larvae mwh +/+ flr^3; assay: Wing spot test; type: in vivo, Drosophila melanogaster; details: for Small single spots (1–2 cells), statistical diagnosis / Total spots, statistical diagnosis: m = 2; for Small single spots (1–2 cells), statistical diagnosis / Total spots, statistical diagnosis / Large single spots (>cells), statistical diagnosis / Twin spots, statistical diagnosis: vs control; for Large single spots (>cells), statistical diagnosis / Twin spots, statistical diagnosis: m = 5
Outline: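 Crosses: mwh/mwh females × flr3/TM3,Bds males mated 2 h, eggs laid over 2 h. 48 h larvae were collected on 20% sucrose, washed in 24 ± 1 °C water, held 24 h in the dark on filter paper with PP-IX (0–69 mM in 5% sucrose), then fed CrO3 (0.025–2.5 mM) in instant medium, in triplicate. Non-Ser wings were scored at 40× for small (1–2 cells), large and twin spots. Frei–Würgler one-sided test, α=β=0.05, m multiplication factor.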

[2] = test system: 48 h-old mwh+/+flr^3 larvae; assay: Toxicity test; type: in vivo, Drosophila melanogaster; details: for % of non-viable larvae / No. of viable larvae ± SEM: 500 larvae

[O]=[Cr](=[O])=[O] [CrO3, chromium trioxide]
Large single spots (>cells) per wing ([1]; CrO3 0.025 mM, 120 wings): 0.04 spots per wing | Large single spots (>cells), number of spots ([1]; CrO3 0.025 mM, 120 wings): 5 | Small single spots (1–2 cells) per wing ([1]; CrO3 0.025 mM, 120 wings): 0.26 spots per wing | Small single spots (1–2 cells), number of spots ([1]; CrO3 0.025 mM, 120 wings): 31 | Total spots per wing ([1]; CrO3 0.025 mM, 120 wings): 0.33 spots per wing | Total spots, number of spots ([1]; CrO3 0.025 mM, 120 wings): 40 | Twin spots per wing ([1]; CrO3 0.025 mM, 120 wings): 0.03 spots per wing | Twin spots, number of spots ([1]; CrO3 0.025 mM, 120 wings): 4 | Small single spots (1–2 cells), statistical diagnosis ([1]; CrO3 0.025 mM): − | Total spots, statistical diagnosis ([1]; CrO3 0.025 mM): − | Large single spots (>cells), statistical diagnosis ([1]; CrO3 0.025 mM): − | Statistical significance of spot induction vs control ([1]; CrO3 0.25 mM and higher, all kinds of spots): Statistical significant differences were found for all kinds of spots | Large single spots (>cells) per wing ([1]; CrO3 0.25 mM, 150 wings): 0.11 spots per wing | Large single spots (>cells), number of spots ([1]; CrO3 0.25 mM, 150 wings): 16 | Small single spots (1–2 cells) per wing ([1]; CrO3 0.25 mM, 150 wings): 0.43 spots per wing | Small single spots (1–2 cells), number of spots ([1]; CrO3 0.25 mM, 150 wings): 64 | Total spots per wing ([1]; CrO3 0.25 mM, 150 wings): 0.59 spots per wing | Total spots, number of spots ([1]; CrO3 0.25 mM, 150 wings): 88 | Twin spots per wing ([1]; CrO3 0.25 mM, 150 wings): 0.05 spots per wing | Twin spots, number of spots ([1]; CrO3 0.25 mM, 150 wings): 8 | Small single spots (1–2 cells), statistical diagnosis ([1]; CrO3 0.25 mM): + | Total spots, statistical diagnosis ([1]; CrO3 0.25 mM): + | Large single spots (>cells), statistical diagnosis ([1]; CrO3 0.25 mM): − | Twin spots, statistical diagnosis ([1]; CrO3 0.25 mM): + | Large single spots (>cells) per wing ([1]; CrO3 1.25 mM, 118 wings): 0.36 spots per wing | Large single spots (>cells), number of spots ([1]; CrO3 1.25 mM, 118 wings): 42 | Small single spots (1–2 cells) per wing ([1]; CrO3 1.25 mM, 118 wings): 0.63 spots per wing | Small single spots (1–2 cells), number of spots ([1]; CrO3 1.25 mM, 118 wings): 74 | Total spots per wing ([1]; CrO3 1.25 mM, 118 wings): 1.12 spots per wing | Total spots, number of spots ([1]; CrO3 1.25 mM, 118 wings): 132 | Twin spots per wing ([1]; CrO3 1.25 mM, 118 wings): 0.14 spots per wing | Twin spots, number of spots ([1]; CrO3 1.25 mM, 118 wings): 16 | Small single spots (1–2 cells), statistical diagnosis ([1]; CrO3 1.25 mM): + | Total spots, statistical diagnosis ([1]; CrO3 1.25 mM): + | Large single spots (>cells), statistical diagnosis ([1]; CrO3 1.25 mM): + | Twin spots, statistical diagnosis ([1]; CrO3 1.25 mM): + | Large single spots (>cells) per wing ([1]; CrO3 2.0 mM, 80 wings): 0.52 spots per wing | Large single spots (>cells), number of spots ([1]; CrO3 2.0 mM, 80 wings): 42 | Small single spots (1–2 cells) per wing ([1]; CrO3 2.0 mM, 80 wings): 0.81 spots per wing | Small single spots (1–2 cells), number of spots ([1]; CrO3 2.0 mM, 80 wings): 65 | Total spots per wing ([1]; CrO3 2.0 mM, 80 wings): 1.79 spots per wing | Total spots, number of spots ([1]; CrO3 2.0 mM, 80 wings): 143 | Twin spots per wing ([1]; CrO3 2.0 mM, 80 wings): 0.45 spots per wing | Twin spots, number of spots ([1]; CrO3 2.0 mM, 80 wings): 36 | Small single spots (1–2 cells), statistical diagnosis ([1]; CrO3 2.0 mM): + | Total spots, statistical diagnosis ([1]; CrO3 2.0 mM): + | Large single spots (>cells), statistical diagnosis ([1]; CrO3 2.0 mM): + | Twin spots, statistical diagnosis ([1]; CrO3 2.0 mM): + | Large single spots (>cells) per wing ([1]; CrO3 2.5 mM, 120 wings): 1.97 spots per wing | Large single spots (>cells), number of spots ([1]; CrO3 2.5 mM, 120 wings): 236 | Small single spots (1–2 cells) per wing ([1]; CrO3 2.5 mM, 120 wings): 2.87 spots per wing | Small single spots (1–2 cells), number of spots ([1]; CrO3 2.5 mM, 120 wings): 344 | Total spots per wing ([1]; CrO3 2.5 mM, 120 wings): 6.95 spots per wing | Total spots, number of spots ([1]; CrO3 2.5 mM, 120 wings): 834 | Twin spots per wing ([1]; CrO3 2.5 mM, 120 wings): 2.11 spots per wing | Twin spots, number of spots ([1]; CrO3 2.5 mM, 120 wings): 254 | Small single spots (1–2 cells), statistical diagnosis ([1]; CrO3 2.5 mM): + | Total spots, statistical diagnosis ([1]; CrO3 2.5 mM): + | Large single spots (>cells), statistical diagnosis ([1]; CrO3 2.5 mM): + | Twin spots, statistical diagnosis ([1]; CrO3 2.5 mM): + | Frequency of mutation relative to the control group ([1]; higher CrO3 concentration (2.5 mM)): 20 times | % of non-viable larvae ([2]; CrO3 0.25 mM): 10% | No. of viable larvae ± SEM ([2]; CrO3 0.25 mM): 448 ± 0.3 | No. of viable larvae ± SEM ([2]; CrO3 2.0 mM): 325 ± 2.8 | % of non-viable larvae ([2]; CrO3 2.0 mM, significant to p < 0.05 compared with control): 35 ^* % | Mortality ([2]; CrO3 2.5 mM): 61% | Reduction of viability over the control ([2]; CrO3 2.5 mM): 45% | No. of viable larvae ± SEM ([2]; CrO3 2.5 mM): 194 ± 0.8 | % of non-viable larvae ([2]; CrO3 2.5 mM, significant to p < 0.05 compared with control): 61 ^* % | Toxicity compared to the control ([2]; CrO3 2 and 2.5 mM): toxic

Reference: paper PMC5598375 (Toxicology Reports, 2014)
